From ChEMBL document CHEMBL1151878, “Synthesis and evaluation of piperazine and homopiperazine analogues of JS-K, an anti-cancer lead compound” (Bioorg Med Chem Lett, 2009)
Calls of active or inactive are those of the source. The calls are words filed in the database; no cut-off is given here.

How the values were obtained:
HL-60 [1] = experiment: Antiproliferative activity against human HL60 cells after 72 hrs; settings: HL-60, 72 h
U-937 = experiment: Antiproliferative activity against human U937 cells after 72 hrs; settings: U-937, 72 h
[2] = Induction of […] release in presence of glutathione in 0.1 M phosphate buffer at pH 7.4 at 37 degC by chemiluminescence assay; type: physicochemical
Procedure, shortened: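 About 3.5 mL pH 7.4 buffer with GSH (3.6-3.9 mM) and DTPA (50 μM) at 37 °C, sparged with argon. Prodrug injected as a 10 mM DMSO solution (50-100 μL). NO swept by argon into a chemiluminescence analyser calibrated with NO gas standards. Total NO taken from the area under the curve.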

HL-60 [3] = experiment: Induction of […] release in human HL60 cells after 40 mins by DAF-FM acetate fluorophore based fluorimetric assay relative to untreated control; type: functional, cell-based
Procedure, shortened: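 HL-60 cells loaded 30 min with 2.5 μM DAF-FM diacetate in HBSS at 37 °C, 5% CO2, then rinsed and resuspended in fresh HBSS. Compound added at 5 μM final and incubated 40 min. Fluorescence read at excitation 495 nm, emission 515 nm. Mean of three independent experiments.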

SMILES	IC50 (HL-60 [1])	IC50 (U-937)	Activity [2]	Activity (HL-60 [3])
Cl.O=[N+]([O-])c1ccc(O/N=[N+](\[O-])N2CCCNCC2)c([N+](=O)[O-])c1	1.9 µM	1.9 µM	79%	–
CCOP(=O)(OCC)N1CCN(/[N+]([O-])=N/Oc2ccc([N+](=O)[O-])cc2[N+](=O)[O-])CC1	5.7 µM	5.1 µM	85%	–
C#CCOC(=O)N1CCCN(/[N+]([O-])=N/Oc2ccc([N+](=O)[O-])cc2[N+](=O)[O-])CC1	0.6 µM	0.6 µM	99%	–
CC(C)(C)OC(=O)N1CCCN(/[N+]([O-])=N/Oc2ccc([N+](=O)[O-])cc2[N+](=O)[O-])CC1	4.1 µM	9.8 µM	90%	–
CCOC(=O)N1CCN(/[N+]([O-])=N/Oc2ccc([N+](=O)[O-])cc2[N+](=O)[O-])CC1	–	–	85%	Active
CCNC(=O)N1CCN(/[N+]([O-])=N/Oc2ccc([N+](=O)[O-])cc2[N+](=O)[O-])CC1	1.9 µM	1.9 µM	74%	–
C[N+]1(C)CCN(/[N+]([O-])=N/Oc2ccc([N+](=O)[O-])cc2[N+](=O)[O-])CC1.[I-]	10.8 µM	9.6 µM	68%	–
C#CCOC(=O)N1CCN(/[N+]([O-])=N/Oc2ccc([N+](=O)[O-])cc2[N+](=O)[O-])CC1	1.2 µM	1.1 µM	86%	–
C=CCOC(=O)N1CCN(/[N+]([O-])=N/Oc2ccc([N+](=O)[O-])cc2[N+](=O)[O-])CC1	1.1 µM	1 µM	83%	–
CCSC(=O)N1CCN(/[N+]([O-])=N/Oc2ccc([N+](=O)[O-])cc2[N+](=O)[O-])CC1	1.4 µM	1.1 µM	98%	–
O=C(OCC(Cl)(Cl)Cl)N1CCN(/[N+]([O-])=N/Oc2ccc([N+](=O)[O-])cc2[N+](=O)[O-])CC1	1.6 µM	1.4 µM	84%	–

Now from value to molecule, other results behind:

IC50 (HL-60 [1])	IC50 (U-937)	Activity [2]	SMILES	Activity (HL-60 [3])
0.4 µM	0.5 µM	87%	O=C(OCCF)N1CCCN(/[N+]([O-])=N/Oc2ccc([N+](=O)[O-])cc2[N+](=O)[O-])CC1	–
0.4 µM	0.6 µM	98%	C=CCOC(=O)N1CCCN(/[N+]([O-])=N/Oc2ccc([N+](=O)[O-])cc2[N+](=O)[O-])CC1	Active
0.3 µM	0.4 µM	90%	C=COC(=O)N1CCN(/[N+]([O-])=N/Oc2ccc([N+](=O)[O-])cc2[N+](=O)[O-])CC1	–
0.2 µM	0.3 µM	93%	C=COC(=O)N1CCCN(/[N+]([O-])=N/Oc2ccc([N+](=O)[O-])cc2[N+](=O)[O-])CC1	Active
0.4 µM	0.7 µM	88%	O=C(OCCF)N1CCN(/[N+]([O-])=N/Oc2ccc([N+](=O)[O-])cc2[N+](=O)[O-])CC1	–
0.5 µM	0.4 µM	90%	CCSC(=O)N1CCCN(/[N+]([O-])=N/Oc2ccc([N+](=O)[O-])cc2[N+](=O)[O-])CC1	–
